Results as given in ChEMBL document CHEMBL1156066 (J Med Chem, 2009).
In brackets after ≈: the same amount, converted by molar mass. One block for each molecule: values may come before it.

Legend:
[1] = Terminal half life in rat at 5 mg/kg, iv; assay type: ADME, organism-based; set-up: dose 5 mg/kg, route intravenous; conditions: in vivo, read-out: beta t1/2 (converted)
[2] = Oral bioavailability in dog at 5 mg/kg; assay type: ADME, organism-based, Canis lupus familiaris; conditions: in vivo
[3] = Aqueous solubility of crystalline form of compound in buffer solution of pH 2.1 at 25 degC; assay type: physicochemical
[4] = Lipophilicity, log D at pH 6.5; assay type: physicochemical; conditions: buffer
Summary of the method: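 Log D was measured by the octanol/water shake-flask method using phosphate buffered solution, pH 6.5.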

[5] = Inhibition of HIV1 JRFL gp120/CD4 interaction in human HeLa67 cells assessed as inhibition of viral entry after 3 days by luciferase reporter gene assay; assay type: cell-based
Summary of the method: (§1)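 HeLa 67 cells (HeLa expressing CD4, CCR5 and CXCR4; DMEM, 10% heat-inactivated FBS, penicillin/streptomycin) were plated at 10^5 cells/well the day before infection. They were then infected with HIV LAI-Δenv-luc pseudotyped with JRFL or LAI envelope, in the presence of 10-step 3-fold DMSO serial dilutions (30 mM stocks), run in duplicate. After 3 days at 37 C, firefly luciferase was read. EC50 was from a one-site fit.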

[6] = Metabolic stability in human liver microsomes assessed as half life; assay type: ADME, Microsome
[7] = Cytotoxicity against human MT2 cells after 3 days by XTT assay; assay type: cell-based
Summary of the method: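 Uninfected MT-2 cells were exposed to 10-step 3-fold serial compound dilutions (30 mM DMSO stocks), run in parallel with the antiviral assay. Cell health was read by XTT after 3 days. CC50 was fitted with the same one-site equation as EC50.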

Rattus norvegicus = experiment: AUC in rat at 5 mg/kg, po; assay type: ADME, organism-based, Plasma; set-up: dose 5 mg/kg, route oral; conditions: in vivo
Cytochrome P450 2D6 = Cytochrome P450 2D6 (Homo sapiens, UniProt P10635); experiment: Inhibition of recombinant CYP2D6; assay type: ADME
[8] = test system: Human immunodeficiency virus 1; experiment: Antiviral activity against HIV1 clinical isolates; assay type: functional, organism-based
[9] = Aqueous solubility of crystalline form of compound in buffer solution of pH 6.5 at 25 degC; assay type: physicochemical
Summary of the method: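 Solubility of the crystalline solid was measured 24-72 h after adding it to phosphate buffered solution, pH 6.5, at room temperature.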

[10] = Permeability across human Caco-2 cell membrane at pH 6.5; assay type: ADME, cell-based; conditions: Caco-2, pH 6.5, read-out: permeability
[11] = Oral bioavailability in monkey at 5 mg/kg; assay type: ADME, organism-based, Macaca mulatta; conditions: rhesus monkey, in vivo
[12] = Inhibition of HIV1 LAI gp120/CD4 interaction in human HeLa67 cells assessed as inhibition of viral entry after 3 days by luciferase reporter gene assay; assay type: cell-based; summary of the method: as §1
[13] = Aqueous solubility of crystalline form of compound in buffer solution of pH 11 at 25 degC; assay type: physicochemical
Cytochrome P450 3A4 [14] = target: T1, Cytochrome P450 3A4 (Homo sapiens, UniProt P08684); experiment: Inhibition of recombinant CYP3A4 using benzyloxy-4-(trifluoromethyl)coumarin as substrate; assay type: ADME
Cytochrome P450 2C19 = Cytochrome P450 2C19 (Homo sapiens, UniProt P33261); experiment: Inhibition of recombinant CYP2C19; assay type: ADME
Cytochrome P450 3A4 [15] = target: T1, Cytochrome P450 3A4; experiment: Inhibition of recombinant CYP3A4 using 7-benzyloxyresorufin as substrate; assay type: ADME
Cytochrome P450 2C9 = Cytochrome P450 2C9 (Homo sapiens, UniProt P11712); experiment: Inhibition of recombinant CYP2C9; assay type: ADME
Cytochrome P450 1A2 = target: T2, Cytochrome P450 1A2 (Homo sapiens, UniProt P05177); experiment: Inhibition of recombinant CYP1A2; assay type: ADME
T2 sequence (P05177 whole entry): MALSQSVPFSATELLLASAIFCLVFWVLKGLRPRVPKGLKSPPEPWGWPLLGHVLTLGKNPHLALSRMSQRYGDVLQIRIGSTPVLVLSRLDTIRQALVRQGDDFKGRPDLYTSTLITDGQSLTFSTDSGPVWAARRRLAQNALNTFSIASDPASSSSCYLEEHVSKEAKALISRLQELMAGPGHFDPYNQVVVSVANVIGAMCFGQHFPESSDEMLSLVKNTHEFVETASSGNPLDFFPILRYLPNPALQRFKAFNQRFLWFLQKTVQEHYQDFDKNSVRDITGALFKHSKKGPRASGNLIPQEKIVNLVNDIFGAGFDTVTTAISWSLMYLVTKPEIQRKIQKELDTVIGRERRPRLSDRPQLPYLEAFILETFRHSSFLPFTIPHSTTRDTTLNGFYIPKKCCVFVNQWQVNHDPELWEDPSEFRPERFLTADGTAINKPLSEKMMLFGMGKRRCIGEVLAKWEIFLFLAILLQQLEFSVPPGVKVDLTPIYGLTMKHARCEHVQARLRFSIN

[16] = target: Voltage-gated inwardly rectifying potassium channel KCNH2 (Homo sapiens, UniProt Q12809); experiment: Inhibition of human ERG by channel flux assay
[17] = Ratio of plasma concentration in monkey at 5 mg/kg, po to EC50 for HIV1 clinical isolates; assay type: ADME, organism-based; set-up: dose 5 mg/kg, route oral; conditions: in vivo
[18] = Aqueous solubility of crystalline form of compound in buffer solution of pH 10 at 25 degC; assay type: physicochemical
[19] = Solubility at pH 1.5; assay type: physicochemical; conditions: buffer
[20] = Cmax in dog at 200 mg/kg; assay type: ADME, organism-based, Canis lupus familiaris; set-up: dose 200 mg/kg; conditions: in vivo
Summary of the method: (§2)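 Dogs were dosed at 200 mpk, with ECG monitored for drug-related changes and plasma Cmax determined.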

[21] = Cytotoxicity against human neuronal tumor cells; assay type: cell-based
[22] = Cytotoxicity against human PBMC; assay type: cell-based
[23] = Cytotoxicity against human lung cancer cell; assay type: cell-based, Cancer cell lines; conditions: lung cancer cells
[24] = Ratio of plasma concentration in rat at 5 mg/kg, po to EC50 for HIV1 clinical isolates; assay type: ADME, organism-based; set-up: dose 5 mg/kg, route oral; conditions: in vivo
Hepatocyte [25] = experiment: Cytotoxicity against human hepatocytes up to 200 uM in absence of CYP450 enzymes; assay type: ADME, cell-based
Summary of the method: (§3)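 Hepatocytes in vitro were exposed to concentrations up to 200 μM, with or without expression of each of the four major CYP 450 enzymes.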

[26] = Stability at pH 2 after 48 hrs; assay type: physicochemical; conditions: buffer, pH 2, 48 h
Summary of the method: (§4)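 The compound was held in solution at pH 2 or pH 7 for 48 h at 37 C and then checked for chemical change.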

[27] = Cytotoxicity against human hepatic cancer cells; assay type: cell-based, Cancer cell lines
[28] = Solubility at pH 4 to 8; assay type: physicochemical; conditions: buffer
[29] = Cytotoxicity against HEK cells; assay type: cell-based, HEK293; conditions: human
Hepatocyte [30] = experiment: Cytotoxicity against human hepatocytes up to 200 uM in presence of CYP450 enzymes; assay type: ADME, cell-based; summary of the method: as §3
[31] = Cytotoxicity against human cervical cancer cells; assay type: cell-based, Cancer cell lines
[32] = Aqueous solubility of crystalline form of compound in buffer solution of pH 1.5 at 25 degC; assay type: physicochemical
[33] = Ratio of plasma concentration in dog at 5 mg/kg, po to EC50 for HIV1 clinical isolates; assay type: ADME, organism-based; set-up: dose 5 mg/kg, route oral; conditions: in vivo
Canis familiaris = experiment: Cardiotoxicity in dog assessed as changes in ECG at 200 mg/kg; assay type: toxicity, organism-based, Canis lupus familiaris; set-up: dose 200 mg/kg; conditions: in vivo; summary of the method: as §2
[34] = Oral bioavailability in rat at 5 mg/kg administered as crystalline suspension; assay type: ADME, organism-based; conditions: in vivo
[35] = Cytotoxicity against human T cell; assay type: cell-based; conditions: T cells
[36] = Stability at pH 7 after 48 hrs; assay type: physicochemical; conditions: buffer, pH 7, 48 h; summary of the method: as §4
[37] = Cytotoxicity against human larynx cancer cells; assay type: cell-based, Cancer cell lines

Voltage-gated inwardly rectifying potassium channel KCNH2, sequence (Q12809 whole entry): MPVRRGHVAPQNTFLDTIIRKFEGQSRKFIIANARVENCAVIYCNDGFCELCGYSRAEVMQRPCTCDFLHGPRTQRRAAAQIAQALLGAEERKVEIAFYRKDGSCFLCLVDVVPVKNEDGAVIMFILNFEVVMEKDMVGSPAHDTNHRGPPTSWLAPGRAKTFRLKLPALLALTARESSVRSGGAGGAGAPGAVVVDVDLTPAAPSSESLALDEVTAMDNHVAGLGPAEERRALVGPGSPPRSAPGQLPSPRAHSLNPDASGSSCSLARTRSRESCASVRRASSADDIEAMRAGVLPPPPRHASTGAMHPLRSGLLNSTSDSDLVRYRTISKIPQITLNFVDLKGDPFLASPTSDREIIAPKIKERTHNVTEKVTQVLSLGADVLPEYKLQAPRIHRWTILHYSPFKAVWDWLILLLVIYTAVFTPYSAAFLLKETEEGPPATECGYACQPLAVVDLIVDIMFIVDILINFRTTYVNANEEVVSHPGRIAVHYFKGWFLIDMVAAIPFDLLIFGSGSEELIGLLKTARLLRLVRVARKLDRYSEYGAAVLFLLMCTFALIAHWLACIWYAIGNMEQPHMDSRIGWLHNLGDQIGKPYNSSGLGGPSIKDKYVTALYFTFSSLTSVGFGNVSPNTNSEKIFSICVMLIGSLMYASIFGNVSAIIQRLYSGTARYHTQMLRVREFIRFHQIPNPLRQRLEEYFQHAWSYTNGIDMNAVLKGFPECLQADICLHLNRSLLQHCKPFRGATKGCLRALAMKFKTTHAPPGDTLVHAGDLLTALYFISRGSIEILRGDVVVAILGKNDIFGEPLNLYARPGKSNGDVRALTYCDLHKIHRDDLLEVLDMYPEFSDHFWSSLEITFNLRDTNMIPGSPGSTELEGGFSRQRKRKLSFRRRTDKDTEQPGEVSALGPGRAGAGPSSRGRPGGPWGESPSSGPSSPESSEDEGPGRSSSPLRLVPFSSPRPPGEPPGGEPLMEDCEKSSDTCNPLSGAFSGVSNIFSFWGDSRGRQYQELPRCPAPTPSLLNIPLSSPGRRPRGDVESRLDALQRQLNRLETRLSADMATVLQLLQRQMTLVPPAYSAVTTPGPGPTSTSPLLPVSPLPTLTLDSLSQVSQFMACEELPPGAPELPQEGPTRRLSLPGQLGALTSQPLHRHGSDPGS
Cytochrome P450 2D6, sequence (P10635 whole entry): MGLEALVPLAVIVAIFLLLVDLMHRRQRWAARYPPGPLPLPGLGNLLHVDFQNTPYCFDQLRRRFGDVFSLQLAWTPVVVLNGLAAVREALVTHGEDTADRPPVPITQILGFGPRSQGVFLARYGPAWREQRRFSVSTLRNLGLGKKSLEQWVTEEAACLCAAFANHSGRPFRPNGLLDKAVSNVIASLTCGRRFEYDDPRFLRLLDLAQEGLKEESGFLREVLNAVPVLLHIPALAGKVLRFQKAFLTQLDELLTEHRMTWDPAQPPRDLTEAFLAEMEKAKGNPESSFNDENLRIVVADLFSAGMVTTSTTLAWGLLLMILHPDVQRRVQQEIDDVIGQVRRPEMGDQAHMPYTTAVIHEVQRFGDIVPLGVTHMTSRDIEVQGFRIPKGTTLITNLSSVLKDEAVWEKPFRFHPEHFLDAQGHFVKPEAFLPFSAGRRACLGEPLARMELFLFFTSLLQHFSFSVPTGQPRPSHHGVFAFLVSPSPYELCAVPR
Cytochrome P450 2C19, sequence (P33261 whole entry): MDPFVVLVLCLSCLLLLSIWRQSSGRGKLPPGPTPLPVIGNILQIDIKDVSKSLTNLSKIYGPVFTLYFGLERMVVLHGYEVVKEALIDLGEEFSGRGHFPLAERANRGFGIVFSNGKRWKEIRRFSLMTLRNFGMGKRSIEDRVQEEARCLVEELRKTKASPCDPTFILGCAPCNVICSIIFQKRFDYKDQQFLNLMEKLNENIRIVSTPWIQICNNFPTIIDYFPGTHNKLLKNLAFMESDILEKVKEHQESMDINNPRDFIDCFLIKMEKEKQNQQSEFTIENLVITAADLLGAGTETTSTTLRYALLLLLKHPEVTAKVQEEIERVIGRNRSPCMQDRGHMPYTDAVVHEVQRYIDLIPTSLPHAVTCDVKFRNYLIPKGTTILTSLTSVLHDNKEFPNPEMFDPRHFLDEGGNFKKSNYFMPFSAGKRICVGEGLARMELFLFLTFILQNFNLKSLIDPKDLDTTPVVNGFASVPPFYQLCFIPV
Cytochrome P450 2C9, sequence (P11712 whole entry): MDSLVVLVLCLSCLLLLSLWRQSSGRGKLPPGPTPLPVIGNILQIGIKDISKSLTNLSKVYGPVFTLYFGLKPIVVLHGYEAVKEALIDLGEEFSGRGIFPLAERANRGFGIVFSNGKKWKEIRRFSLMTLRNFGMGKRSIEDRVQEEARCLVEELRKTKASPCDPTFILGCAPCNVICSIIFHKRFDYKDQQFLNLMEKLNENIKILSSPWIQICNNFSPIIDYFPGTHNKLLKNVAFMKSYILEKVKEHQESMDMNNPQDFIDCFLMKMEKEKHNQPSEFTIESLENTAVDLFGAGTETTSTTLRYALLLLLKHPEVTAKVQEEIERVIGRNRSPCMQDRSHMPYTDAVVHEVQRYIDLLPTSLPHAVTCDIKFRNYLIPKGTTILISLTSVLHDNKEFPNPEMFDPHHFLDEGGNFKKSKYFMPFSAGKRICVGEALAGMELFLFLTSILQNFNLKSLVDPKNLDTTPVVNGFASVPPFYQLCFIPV
T1 sequence (P08684 whole entry): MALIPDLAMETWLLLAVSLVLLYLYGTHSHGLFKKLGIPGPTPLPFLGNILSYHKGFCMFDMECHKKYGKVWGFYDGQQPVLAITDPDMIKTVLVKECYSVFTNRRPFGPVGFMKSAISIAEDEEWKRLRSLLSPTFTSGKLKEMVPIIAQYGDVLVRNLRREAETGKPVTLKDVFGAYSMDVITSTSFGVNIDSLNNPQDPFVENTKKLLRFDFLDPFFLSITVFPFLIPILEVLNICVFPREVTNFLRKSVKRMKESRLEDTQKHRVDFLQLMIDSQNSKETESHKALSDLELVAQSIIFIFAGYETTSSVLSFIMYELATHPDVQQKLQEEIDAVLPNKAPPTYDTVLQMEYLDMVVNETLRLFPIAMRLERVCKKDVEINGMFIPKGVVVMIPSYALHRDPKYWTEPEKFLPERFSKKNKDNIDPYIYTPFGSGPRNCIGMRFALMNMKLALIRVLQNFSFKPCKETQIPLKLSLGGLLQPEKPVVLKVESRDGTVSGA

half-life [1]: 18 min | bioavailability [2]: 77% | solubility [3]: 1300 µg/mL (≈ 3200 µM) | logD [4]: 1.6 | EC50 [5]: 0.00147 µM | half-life [6]: 37 min | AUC (Rattus norvegicus): 0.5 µg/h/mL | IC50 (Cytochrome P450 2D6): 9.7 µM | EC50 [8]: 0.0615 µM | solubility [9]: 200 µg/mL (≈ 492 µM) | Papp [10]: 5.1 ×10⁻⁶ cm/s | bioavailability [11]: 24% | EC50 [12]: 0.00268 µM | solubility [13]: 3300 µg/mL (≈ 8120 µM)
SMILES: COc1ccnc2[nH]cc(C(=O)C(=O)N3CCN(C(=O)c4ccccc4)C[C@H]3C)c12
CC50 at 72 h [7]: > 300 µM

IC50 (Cytochrome P450 3A4 [14]): > 40 µM | IC50 (Cytochrome P450 2C19): 36 µM | logD [4]: 0.9 | EC50 [5]: 0.0016 µM | IC50 (Cytochrome P450 3A4 [15]): > 40 µM | half-life [6]: > 100 min | IC50 (Cytochrome P450 2C9): > 40 µM | IC50 (Cytochrome P450 2D6): > 40 µM | IC50 (Cytochrome P450 1A2): > 40 µM | solubility [9]: 932 µg/mL (≈ 2480 µM) | Papp [10]: 7.6 ×10⁻⁶ cm/s
SMILES: C[C@@H]1CN(C(=O)c2ccccc2)CCN1C(=O)C(=O)c1c[nH]c2cccnc12
CC50 at 72 h [7]: > 300 µM | IC50 [16]: > 80 µM

IC50 (Cytochrome P450 3A4 [14]): > 40 µM | IC50 (Cytochrome P450 2C19): 7.2 µM | logD [4]: 1.5 | EC50 [5]: 0.0216 µM | IC50 (Cytochrome P450 3A4 [15]): > 40 µM | half-life [6]: 38.5 min | IC50 (Cytochrome P450 2C9): 17 µM | IC50 (Cytochrome P450 2D6): 38 µM | IC50 (Cytochrome P450 1A2): > 40 µM | solubility [9]: 487 µg/mL (≈ 1290 µM) | Papp [10]: < 1.5 ×10⁻⁶ cm/s
SMILES: C[C@@H]1CN(C(=O)c2ccccc2)CCN1C(=O)C(=O)c1c[nH]c2cnccc12
CC50 at 72 h [7]: > 300 µM | IC50 [16]: > 80 µM

Ratio [17]: 18 | solubility [18]: 250 µg/mL (≈ 592 µM) | solubility [19]: 900 µg/mL (≈ 2130 µM) | Cmax [20]: 33 µM | IC50 (Cytochrome P450 3A4 [14]): > 40 µM | half-life [1]: 144 min | Ratio [24]: 18 | Stability [26]: Stable | IC50 (Cytochrome P450 2C19): > 40 µM | solubility [28]: 40 µg/mL (≈ 94.7 µM) | logD [4]: 1.5 | EC50 [5]: 0.00088 µM | IC50 (Cytochrome P450 3A4 [15]): > 40 µM | half-life [6]: > 100 min | solubility [32]: 900 µg/mL (≈ 2130 µM) | IC50 (Cytochrome P450 2C9): 30 µM | AUC (Rattus norvegicus): 6.3 µg/h/mL | IC50 (Cytochrome P450 2D6): > 40 µM | IC50 (Cytochrome P450 1A2): > 40 µM | Ratio [33]: 18 | EC50 [8]: 0.0365 µM | solubility [9]: 40 µg/mL (≈ 94.7 µM) | Papp [10]: 17.8 ×10⁻⁶ cm/s | bioavailability [11]: 60% | bioavailability [34]: 55% | EC50 [12]: 0.00115 µM | Stability [36]: Stable
SMILES: COc1ncc(OC)c2c(C(=O)C(=O)N3CCN(C(=O)c4ccccc4)CC3)c[nH]c12
CC50 [21]: ≥ 120 µM | CC50 [22]: ≥ 120 µM | CC50 [23]: ≥ 120 µM | Activity (Hepatocyte [25]): Non-toxic | CC50 [27]: ≥ 120 µM | CC50 [29]: ≥ 120 µM | Activity (Hepatocyte [30]): Non-toxic | CC50 [31]: ≥ 120 µM | CC50 at 72 h [7]: > 300 µM | Activity (Canis familiaris): Non-toxic | IC50 [16]: > 80 µM | CC50 [35]: ≥ 120 µM | CC50 [37]: ≥ 120 µM
